Calls of active or inactive are those of the source.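 How the source made its calls: active means maximum inhibition above 30% at any tested concentration, with a dose response curve fitted; inactive means no inhibition at any dose or no dose response curve.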
experiment: parental HEK293 potassium flux blockers – cell-based, FluxOR thallium flux, concentration-response, set 2, counter-screen for KCNK9 inhibitor project, SAR follow-up (AID 540324); settings: FluxOR fluorescence ratio; series mostly up to 30 µM
Outline: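 Assay system: parental HEK293 cells. Probe or stimulus: K+/Tl+ sulfate stimulus, 5x stock. Compound dosing: 10 concentrations. Times: dye loading 90 min at room temperature in dark, compound exposure 20 min. Technique: FluxOR thallium-flux fluorescence. Repeats: at least two replicates per compound.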

Row | Compound | outcome
1 | CC(C1CC2CCC1C2)n1c(-c2ccsc2)n[nH]c1=S (stereo unspecified) | inactive
2 | O=C(Nc1cccc(NC(=O)c2ccc(F)cc2)c1)c1ccccc1 | inactive
3 | CC(C)n1c(-c2ccco2)n[nH]c1=S | inactive
4 | COc1ccccc1-c1n[nH]c(=S)n1C(C)C1CC2CCC1C2 (stereo unspecified) | inactive
5 | COc1ccc(-c2n[nH]c(=S)n2C(C)C2CC3CCC2C3)cc1 (stereo unspecified) | inactive
6 | COc1ccccc1NC(=O)c1cccc(NC(=O)C2CCCC2)c1 | inactive
7 | O=C(Nc1cccc(NC(=O)c2ccc(Cl)cc2)c1)c1ccccc1 | inactive
8 | CCOc1ccccc1NC(=O)c1cccc(NC(=O)c2ccc(Cl)cc2)c1 | inactive
9 | O=C(Nc1cccc(NC(=O)C2CCCCC2)c1)c1ccccc1 | inactive
10 | COc1cccc(C(=O)Nc2cccc(NC(=O)c3cccc(C)c3)c2)c1 | inactive
11 | COc1ccccc1NC(=O)c1cccc(NC(=O)c2ccccc2OC)c1 | inactive
12 | COc1ccccc1C(=O)Nc1cccc(NC(=O)c2ccccc2OC)c1 | inactive
13 | O=C(Nc1cccc(NC(=O)c2ccccc2Cl)c1)c1ccccc1 | inactive
14 | CC(C)(C)c1ccc(C(=O)Nc2cccc(NC(=O)c3ccccc3)c2)cc1 | inactive
15 | CCOc1ccccc1NC(=O)c1cccc(NC(=O)C(C)(C)C)c1 | inactive
16 | CCOc1ccccc1NC(=O)c1cccc(NC(=O)c2ccccc2OC(F)(F)F)c1 | inactive
17 | CC(C1CC2CCC1C2)n1c(C2CCOC2)n[nH]c1=S (stereo unspecified) | inactive
18 | COc1cccc(OC)c1C(=O)Nc1cccc(NC(=O)c2cccc(C)c2)c1 | inactive

Row | Compound | outcome
19 | Cc1cccc(C(=O)Nc2cccc(NC(=O)c3ccccc3OC(F)(F)F)c2)c1 | inactive
20 | O=C(Nc1cccc(NC(=O)c2ccc(C(F)(F)F)cc2)c1)c1ccccc1 | inactive
21 | O=C(Nc1cccc(NC(=O)c2ccoc2)c1)c1ccccc1 | inactive
22 | Cc1cccc(C(=O)Nc2cccc(NC(=O)c3cccc(C(F)(F)F)c3)c2)c1 | inactive
23 | COc1ccccc1C(=O)Nc1cccc(NC(=O)c2ccccc2OC(F)(F)F)c1 | inactive
24 | COc1ccccc1NC(=O)c1cccc(NC(=O)c2ccccc2C(F)(F)F)c1 | inactive
25 | Cc1cccc(C(=O)Nc2cccc(NC(=O)c3ccccc3)c2)c1 | inactive
26 | CC(c1ccccc1)n1c(-c2ccco2)n[nH]c1=S (stereo unspecified) | inactive
27 | CCOc1ccccc1NC(=O)c1cccc(NC(=O)c2cccc(Cl)c2)c1 | inactive
28 | COc1ccc(C(=O)Nc2cccc(NC(=O)c3ccccc3)c2)cc1 | inactive
29 | COc1ccccc1NC(=O)c1cccc(NC(=O)CC2CCCC2)c1 | inactive
30 | CCOc1cccc(NC(=O)c2cccc(NC(=O)C3CCCC3)c2)c1 | inactive
31 | O=C(Nc1cccc(NC(=O)c2ccsc2)c1)c1ccccc1 | inactive
32 | O=C(Nc1cccc(NC(=O)c2cccc(Cl)c2)c1)c1ccccc1 | inactive
33 | CC(C1CC2CCC1C2)n1c(-c2ccc(Cl)cc2)n[nH]c1=S (stereo unspecified) | inactive
34 | Cc1ccccc1C(=O)Nc1cccc(NC(=O)c2ccccc2)c1 | inactive
35 | O=C(Nc1cccc(NC(=O)c2cccc(F)c2)c1)c1ccccc1 | inactive
36 | COc1cccc(C(=O)Nc2cccc(NC(=O)c3ccccc3)c2)c1 | inactive

Reference: PubChem BioAssay AID540324 (Johns Hopkins Ion Channel Center, 2011)
